Consider ten molecules from ChEMBL document CHEMBL1275396 (J Med Chem, 2010).

Test [1] addresses Neuronal acetylcholine receptor; alpha4/beta2 (Rattus norvegicus, UniProt P09483+P12390). Briefly: Displacement of [3H]epibatidine from rat alpha4beta2 nAChR expressed in […] cells after 3 hrs. Type of test: cell-based.
Test [2] has as its target T1, Neuronal acetylcholine receptor; alpha3/beta4 (Rattus norvegicus, UniProt P04757+P12392). The test is described as follows: Displacement of [3H]epibatidine from rat alpha3beta4 nAChR expressed in […] cells after 3 hrs. The format is cell-based. (Loss of bound radioactivity is the signal in a displacement assay; it reports binding, not function.)
Test [3] addresses T1, Neuronal acetylcholine receptor; alpha3/beta4. The test is described as follows: Partial agonist activity at rat alpha3beta4 nAChR expressed in […] cells assessed as increase of calcium influx by FLIPR assay. The format is functional, cell-based. Summed up: (§1)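 For functional assays, KXα3β4R2 cells (DMEM, 10% FBS, geneticin, 37°C, 7.5% CO2) were seeded into collagen-coated 96-well plates at about 50,000 cells/well. They grew to a confluent monolayer in 24 to 30 h before testing.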

The target in test [4] is Neuronal acetylcholine receptor; alpha3/beta4 (Rattus norvegicus) (UniProt P04757+P12392). The test is described as follows: Partial agonist activity at rat alpha3beta4 nAChR expressed in […] cells assessed as increase of calcium influx by FLIPR assay relative to control. The format is functional, cell-based. Put shortly: as §1
The species entered for test [5] is Rattus norvegicus. Briefly: Selectivity ratio of Ki for rat alpha3beta4 nAChR to Ki for rat alpha4beta2 nAChR. Summed up: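 KXα3β4R2 or KXα4β2R2 cells grown in DMEM with 10% FBS and 0.4 mg/mL geneticin at 37°C under 7.5% CO2. Cells were scraped, homogenised in Tris buffer and spun at 20,000 x g to give membranes. […] Ki was obtained from IC50 by Cheng-Prusoff.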

The species entered for test [6] is Rattus norvegicus. Briefly: Selectivity ratio of Ki for rat alpha3beta4 nAChR to Ki for alpha7 nAChR in rat brain membranes. The format is cell membranes.

Bounds are passed on as bounds.

Sequence of Neuronal acetylcholine receptor; alpha4/beta2 (P09483 whole entry): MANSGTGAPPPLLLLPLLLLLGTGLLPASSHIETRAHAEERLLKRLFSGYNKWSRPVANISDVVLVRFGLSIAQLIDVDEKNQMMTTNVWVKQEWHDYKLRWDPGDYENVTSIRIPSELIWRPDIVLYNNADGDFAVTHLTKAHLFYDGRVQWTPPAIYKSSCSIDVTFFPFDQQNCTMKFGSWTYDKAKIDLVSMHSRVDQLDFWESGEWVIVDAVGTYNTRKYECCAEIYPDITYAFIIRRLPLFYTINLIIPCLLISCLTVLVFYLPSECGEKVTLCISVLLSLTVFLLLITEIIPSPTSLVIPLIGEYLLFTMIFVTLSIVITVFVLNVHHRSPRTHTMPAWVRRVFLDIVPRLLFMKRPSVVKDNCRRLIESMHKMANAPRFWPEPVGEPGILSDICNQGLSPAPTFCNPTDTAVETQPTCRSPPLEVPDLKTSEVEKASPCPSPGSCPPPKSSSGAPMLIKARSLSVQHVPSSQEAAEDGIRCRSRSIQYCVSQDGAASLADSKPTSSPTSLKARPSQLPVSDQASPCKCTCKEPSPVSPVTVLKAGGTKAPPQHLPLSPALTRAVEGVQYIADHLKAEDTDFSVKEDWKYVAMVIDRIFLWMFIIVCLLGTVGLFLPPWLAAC
Sequence of Neuronal acetylcholine receptor; alpha4/beta2 (P12390 whole entry): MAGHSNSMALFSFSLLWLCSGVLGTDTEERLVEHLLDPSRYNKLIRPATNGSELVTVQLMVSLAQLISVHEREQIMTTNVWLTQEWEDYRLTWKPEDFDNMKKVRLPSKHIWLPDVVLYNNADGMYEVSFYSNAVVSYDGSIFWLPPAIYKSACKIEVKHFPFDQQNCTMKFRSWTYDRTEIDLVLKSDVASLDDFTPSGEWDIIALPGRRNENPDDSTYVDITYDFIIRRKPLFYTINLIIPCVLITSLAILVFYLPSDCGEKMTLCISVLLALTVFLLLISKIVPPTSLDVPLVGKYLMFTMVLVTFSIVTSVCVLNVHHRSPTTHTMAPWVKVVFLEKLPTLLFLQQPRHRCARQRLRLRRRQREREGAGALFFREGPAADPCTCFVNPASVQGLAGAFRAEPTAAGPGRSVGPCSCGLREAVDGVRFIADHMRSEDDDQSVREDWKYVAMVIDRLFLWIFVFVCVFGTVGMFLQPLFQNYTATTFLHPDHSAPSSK
T1 sequence (P04757 whole entry): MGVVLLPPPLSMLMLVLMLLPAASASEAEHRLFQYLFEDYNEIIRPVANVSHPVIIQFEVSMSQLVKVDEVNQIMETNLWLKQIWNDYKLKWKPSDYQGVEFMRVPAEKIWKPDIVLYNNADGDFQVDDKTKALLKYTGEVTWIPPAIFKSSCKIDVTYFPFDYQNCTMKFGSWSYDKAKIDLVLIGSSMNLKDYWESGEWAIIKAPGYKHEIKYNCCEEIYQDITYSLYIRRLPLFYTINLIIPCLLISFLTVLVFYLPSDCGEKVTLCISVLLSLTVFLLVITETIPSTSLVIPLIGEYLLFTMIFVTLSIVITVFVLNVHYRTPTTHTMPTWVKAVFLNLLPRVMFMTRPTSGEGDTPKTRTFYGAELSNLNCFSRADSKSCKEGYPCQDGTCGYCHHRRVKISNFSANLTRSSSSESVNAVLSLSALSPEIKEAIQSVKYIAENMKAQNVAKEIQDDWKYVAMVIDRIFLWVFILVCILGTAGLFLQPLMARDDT
T1 sequence (P12392 whole entry): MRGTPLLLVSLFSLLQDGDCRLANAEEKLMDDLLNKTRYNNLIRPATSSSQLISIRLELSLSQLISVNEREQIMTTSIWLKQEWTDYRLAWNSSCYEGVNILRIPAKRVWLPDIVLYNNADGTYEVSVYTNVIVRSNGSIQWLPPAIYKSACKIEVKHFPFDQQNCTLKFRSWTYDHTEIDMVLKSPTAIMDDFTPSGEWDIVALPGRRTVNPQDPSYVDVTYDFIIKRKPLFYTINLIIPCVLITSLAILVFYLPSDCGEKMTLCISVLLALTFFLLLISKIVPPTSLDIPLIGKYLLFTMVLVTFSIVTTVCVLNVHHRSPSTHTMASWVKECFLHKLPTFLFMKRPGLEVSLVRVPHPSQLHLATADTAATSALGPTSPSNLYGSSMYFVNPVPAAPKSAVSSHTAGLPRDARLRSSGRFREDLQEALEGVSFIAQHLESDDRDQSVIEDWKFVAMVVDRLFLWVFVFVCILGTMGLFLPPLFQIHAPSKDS

`CC1CN(Cc2ccccc2)CCC1N1C(=O)Cc2ccccc21` (stereo not given): the Ki in test [1] and in test [2] was more than 10 µM throughout.

In the case of `CC(c1ccc(C2CCCCC2)cc1)N1CCC(N2C(=O)Cc3ccccc32)CC1` (stereo not given), the Ki in test [1] and in test [2] was more than 10 µM throughout.

On to `CN1C2C=C(c3cccnc3)CC1CCC2` (stereo not given), for which the affinity in test [1] corresponds to a Ki of 0.0104 µM. For the same molecule, in test [3], the 50% effective concentration (EC50) (as a rule, the midpoint of the concentration-response curve) came to 4.8 µM. The Emax (as a rule, the greatest response seen or fitted, relative to the assay's reference) in test [4] was 44%.

Take `O=C1Cc2ccccc2N1C1CC2CCCC(C1)N2` (stereo not given): in test [1], the inhibition constant (Ki) (usually the equilibrium dissociation constant of an inhibitor or competing ligand from its target) is more than 100 µM.

In test [1], `CN1C2CCCC1CC(N1C(=O)Cc3ccccc31)C2` (stereo not given) registered an inhibition constant (Ki) of more than 100 µM.

In the case of `O=C1Cc2ccccc2N1C1CC2CC(C1)N(Cc1ccccc1)C2` (stereo not given), the inhibitory constant (Ki) in test [1] is more than 10 µM; in test [2] it was 1.84 µM.

`C1=C(c2cccnc2)CC2CCC1CN2Cc1ccccc1` (stereo not given): the Ratio Ki turned out to be 100 in the test filed under Rattus norvegicus [5] and 200 in the test listed under Rattus norvegicus [6]. In addition, in test [3], the EC50 stood at 2 µM. In test [4], the maximal effect (Emax) worked out at 72%.

As to `CCC(C)(C)C1CCC(N2CCC(C3C(=O)Nc4ccccc43)CC2)CC1` (stereo not given), the Ki in test [1] and in test [2] was more than 10 µM throughout.

Consider `CN1CC2CC1CC(N1C(=O)Cc3ccccc31)C2` (stereo not given), for which the inhibition constant Ki in test [1] and in test [2] was more than 10 µM in each case.

Molecule `CN1C2CCC1CC(N1C(=O)Cc3ccccc31)C2` (stereo not given) displayed an inhibitory constant (Ki) in test [1] of more than 100 µM.
